Test results taken from ChEMBL document CHEMBL4145462, “Nitrogen-containing ecdysteroid derivatives vs. multi-drug resistance in cancer: Preparation and antitumor activity of oximes, oxime ethers and a lactam” (Eur J Med Chem, 2018).

Experiments:
[1] = Synergistic cytotoxicity against mouse L5178 cells expressing human ABCB1 assessed as combination index at ED50 using 60:1 test compound to doxorubicin ratio after 48 hrs by MTT-based checkerboard microplate method; type: functional
Method in brief: (§1)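 Checkerboard microplate combinations of compound with doxorubicin at constant molar ratios. 5 × 10^4 cells/well in McCoy's 5A, 48 h at 37°C, 5% CO2. MTT added to 0.5 mg/mL final for 4 h, SDS/HCl overnight, OD read at 540 and 630 nm. Combination indices derived per ratio for 50%, 75% and 90% growth inhibition by median-effect analysis.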

[2] = Synergistic cytotoxicity against mouse L5178 cells assessed as combination index at ED50 using 150:1 test compound to doxorubicin ratio after 48 hrs by MTT-based checkerboard microplate method; type: functional; method in brief: as §1
MDA-MB-231 = assay: Antiproliferative activity against human MDA-MB-231 cells after 72 hrs by MTT assay; type: functional, cell-based; settings: MDA-MB-231, 72 h
Method in brief: (§2)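 Cells grown in MEM with 10% FCS, 1% non-essential amino acids and 1% penicillin-streptomycin. Seeded at 5000 cells/well, exposed to 0.1–30.0 µM compound for 72 h. MTT (5 mg/ml solution) was then added for 4 h, formazan dissolved in DMSO, and absorbance read at 545 nm. Cisplatin served as positive control. IC50 came from sigmoidal dose–response fits (log inhibitor vs normalized response, variable slope).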

SiHa = assay: Antiproliferative activity against human SiHa cells after 72 hrs by MTT assay; type: functional, cell-based; method in brief: as §2
[3] = Synergistic cytotoxicity against mouse L5178 cells assessed as combination index at ED75 using 37.5:1 test compound to doxorubicin ratio after 48 hrs by MTT-based checkerboard microplate method; type: functional; method in brief: as §1
[4] = Synergistic cytotoxicity against mouse L5178 cells assessed as combination index at ED50 using 75:1 test compound to doxorubicin ratio after 48 hrs by MTT-based checkerboard microplate method; type: functional; method in brief: as §1
[5] = Synergistic cytotoxicity against mouse L5178 cells assessed as combination index at ED75 using 75:1 test compound to doxorubicin ratio after 48 hrs by MTT-based checkerboard microplate method; type: functional; method in brief: as §1
[6] = Synergistic cytotoxicity against mouse L5178 cells assessed as combination index at ED75 using 150:1 test compound to doxorubicin ratio after 48 hrs by MTT-based checkerboard microplate method; type: functional; method in brief: as §1
[7] = Synergistic cytotoxicity against mouse L5178 cells expressing human ABCB1 assessed as combination index at ED50 using 30:1 test compound to doxorubicin ratio after 48 hrs by MTT-based checkerboard microplate method; type: functional; method in brief: as §1
[8] = Cytotoxicity against mouse L5178 cells after 48 hrs by MTT assay; type: functional, cell-based; settings: L5178, 48 h
Method in brief: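 Parental mouse lymphoma L5178 and the MDR line made by pHa MDR1/A retrovirus transfection, selected with 60 µg/L colchicine. Grown in McCoy's 5A with horse serum at 37°C, 5% CO2. 5 x 10^4 cells/well, serial compound dilutions, 48 h. MTT added to 0.5 mg/mL final for 4 h, then 10% SDS in 0.01 M HCl overnight, OD read at 540 and 630 nm. IC50 taken as median cytotoxic activity (Dm) from control lanes of checkerboard plates, n=2.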

[9] = Synergistic cytotoxicity against mouse L5178 cells expressing human ABCB1 assessed as combination index at ED90 using 15:1 test compound to doxorubicin ratio after 48 hrs by MTT-based checkerboard microplate method; type: functional; method in brief: as §1
[10] = Synergistic cytotoxicity against mouse L5178 cells assessed as combination index at ED90 using 75:1 test compound to doxorubicin ratio after 48 hrs by MTT-based checkerboard microplate method; type: functional; method in brief: as §1
[11] = Synergistic cytotoxicity against mouse L5178 cells assessed as combination index at ED75 using 300:1 test compound to doxorubicin ratio after 48 hrs by MTT-based checkerboard microplate method; type: functional; method in brief: as §1
[12] = Synergistic cytotoxicity against mouse L5178 cells expressing human ABCB1 assessed as combination index at ED90 using 60:1 test compound to doxorubicin ratio after 48 hrs by MTT-based checkerboard microplate method; type: functional; method in brief: as §1
[13] = Synergistic cytotoxicity against mouse L5178 cells expressing human ABCB1 assessed as combination index at ED50 using 7.5:1 test compound to doxorubicin ratio after 48 hrs by MTT-based checkerboard microplate method; type: functional; method in brief: as §1
[14] = Synergistic cytotoxicity against mouse L5178 cells expressing human ABCB1 assessed as combination index at ED75 using 60:1 test compound to doxorubicin ratio after 48 hrs by MTT-based checkerboard microplate method; type: functional; method in brief: as §1
[15] = Synergistic cytotoxicity against mouse L5178 cells assessed as combination index at ED90 using 600:1 test compound to doxorubicin ratio after 48 hrs by MTT-based checkerboard microplate method; type: functional; method in brief: as §1
[16] = Synergistic cytotoxicity against mouse L5178 cells expressing human ABCB1 assessed as combination index at ED50 using 15:1 test compound to doxorubicin ratio after 48 hrs by MTT-based checkerboard microplate method; type: functional; method in brief: as §1
[17] = Synergistic cytotoxicity against mouse L5178 cells assessed as combination index at ED50 using 37.5:1 test compound to doxorubicin ratio after 48 hrs by MTT-based checkerboard microplate method; type: functional; method in brief: as §1
[18] = Synergistic cytotoxicity against mouse L5178 cells expressing human ABCB1 assessed as combination index at ED75 using 15:1 test compound to doxorubicin ratio after 48 hrs by MTT-based checkerboard microplate method; type: functional; method in brief: as §1
[19] = Synergistic cytotoxicity against mouse L5178 cells expressing human ABCB1 assessed as combination index at ED90 using 30:1 test compound to doxorubicin ratio after 48 hrs by MTT-based checkerboard microplate method; type: functional; method in brief: as §1
[20] = Synergistic cytotoxicity against mouse L5178 cells expressing human ABCB1 assessed as combination index at ED90 using 3.75:1 test compound to doxorubicin ratio after 48 hrs by MTT-based checkerboard microplate method; type: functional; method in brief: as §1
ABCB1 (P-glycoprotein) [21] = biological target: T1, ABCB1 (P-glycoprotein) (Homo sapiens, UniProt P08183); assay: Inhibition of human ABCB1 expressed in mouse L5178 cells assessed as increase in rhodamine-123 accumulation at 20 uM after 10 mins by flow cytometric analysis relative to control; type: cell-based; settings: mouse L5178 cells expressing human ABCB1, probe rhodamine-123
Method in brief: (§3)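 Cells at 2 × 10^6/mL were preincubated 10 min with compound. Rhodamine 123 then added to 5.2 µM final, 20 min at 37 °C. Cells washed twice in PBS, resuspended and read by flow cytometry. Percent inhibition was scaled between MDR-cell accumulation (0%) and parental L5178 accumulation (100%). Controls: 100 nM tariquidar (positive) and 2% DMSO (negative).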

[22] = Synergistic cytotoxicity against mouse L5178 cells assessed as combination index at ED90 using 300:1 test compound to doxorubicin ratio after 48 hrs by MTT-based checkerboard microplate method; type: functional; method in brief: as §1
[23] = Synergistic cytotoxicity against mouse L5178 cells expressing human ABCB1 assessed as combination index at ED75 using 7.5:1 test compound to doxorubicin ratio after 48 hrs by MTT-based checkerboard microplate method; type: functional; method in brief: as §1
MCF7 = assay: Antiproliferative activity against human MCF7 cells after 72 hrs by MTT assay; type: functional, cell-based; settings: MCF7, 72 h; method in brief: as §2
ABCB1 (P-glycoprotein) [24] = biological target: T1, ABCB1 (P-glycoprotein); assay: Inhibition of human ABCB1 expressed in mouse L5178 cells assessed as increase in rhodamine-123 accumulation at 2 uM after 10 mins by flow cytometric analysis relative to control; type: cell-based; settings: mouse L5178 cells expressing human ABCB1, probe rhodamine-123; method in brief: as §3

T1 sequence (P08183 whole entry): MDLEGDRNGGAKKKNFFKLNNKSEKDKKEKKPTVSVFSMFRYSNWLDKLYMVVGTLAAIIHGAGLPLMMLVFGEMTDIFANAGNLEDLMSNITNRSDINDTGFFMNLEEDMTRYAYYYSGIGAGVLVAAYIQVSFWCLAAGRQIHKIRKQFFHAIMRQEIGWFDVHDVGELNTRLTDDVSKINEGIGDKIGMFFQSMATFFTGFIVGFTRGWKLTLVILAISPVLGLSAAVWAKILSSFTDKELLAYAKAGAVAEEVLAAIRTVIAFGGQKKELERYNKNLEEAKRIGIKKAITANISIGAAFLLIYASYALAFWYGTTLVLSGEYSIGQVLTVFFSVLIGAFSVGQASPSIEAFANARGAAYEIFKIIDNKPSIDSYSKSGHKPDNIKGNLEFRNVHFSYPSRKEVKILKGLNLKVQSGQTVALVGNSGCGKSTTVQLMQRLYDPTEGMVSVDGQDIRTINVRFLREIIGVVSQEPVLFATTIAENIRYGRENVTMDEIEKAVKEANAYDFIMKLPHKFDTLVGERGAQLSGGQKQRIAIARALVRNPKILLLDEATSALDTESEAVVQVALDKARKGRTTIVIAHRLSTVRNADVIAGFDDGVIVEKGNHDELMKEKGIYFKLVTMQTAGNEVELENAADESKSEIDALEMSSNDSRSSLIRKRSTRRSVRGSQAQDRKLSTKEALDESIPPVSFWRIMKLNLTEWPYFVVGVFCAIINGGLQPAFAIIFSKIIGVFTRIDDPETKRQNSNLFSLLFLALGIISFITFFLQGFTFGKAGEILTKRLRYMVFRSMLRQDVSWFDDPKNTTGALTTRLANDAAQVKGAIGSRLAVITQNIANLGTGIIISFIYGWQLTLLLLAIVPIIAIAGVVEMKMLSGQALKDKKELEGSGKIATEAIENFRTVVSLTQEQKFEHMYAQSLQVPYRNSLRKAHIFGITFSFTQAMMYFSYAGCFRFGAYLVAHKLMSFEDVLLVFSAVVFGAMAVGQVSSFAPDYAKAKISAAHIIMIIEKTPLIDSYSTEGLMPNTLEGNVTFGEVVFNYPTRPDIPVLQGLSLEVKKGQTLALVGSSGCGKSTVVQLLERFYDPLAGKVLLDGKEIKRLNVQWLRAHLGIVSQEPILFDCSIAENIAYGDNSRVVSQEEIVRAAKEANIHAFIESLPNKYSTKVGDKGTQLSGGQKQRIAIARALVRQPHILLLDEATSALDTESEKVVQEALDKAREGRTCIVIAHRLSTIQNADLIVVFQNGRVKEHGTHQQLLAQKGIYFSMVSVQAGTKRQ

## CC(C)(O)CC[C@H]1OC(C)(C)O[C@]1(C)[C@H]1CC=C2C3=C/C(=N/OC(C)(C)C)[C@@H]4C[C@H]5OC(C)(C)O[C@H]5C[C@]4(C)[C@H]3CC[C@@]21C
[1]
  CI: 0.47
[2]
  CI: 0.34
MDA-MB-231
  IC50: 15.7 µM
SiHa
  IC50: 8.14 µM
[3]
  CI: 0.59
[4]
  CI: 0.82
[5]
  CI: 0.67
[6]
  CI: 0.63
[7]
  CI: 0.34
[8]
  IC50: 63.2 µM
[9]
  CI: 0.33
[10]
  CI: 0.55
[11]
  CI: 1.06
[12]
  CI: 0.53
[13]
  CI: 0.34
[14]
  CI: 0.5
[15]
  CI: 0.94
[16]
  CI: 0.5
[17]
  CI: 0.53
[18]
  CI: 0.32
[19]
  CI: 0.31
[20]
  CI: 0.23
ABCB1 (P-glycoprotein) [21]
  inhibition at 10 min, 20 µM: 78.8%
[22]
  CI: 1.07
[23]
  CI: 0.26
MCF7
  IC50: 17.3 µM
ABCB1 (P-glycoprotein) [24]
  inhibition at 10 min, 2 µM: 59%
